Results of several laboratories.
Lines come from different studies, so protocols differ.
BRD4 BD1: Bromodomain-containing protein 4, BD1 (BRD4, Homo sapiens, UniProt O60885)
murD: UDP-N-acetylmuramoylalanine--D-glutamate ligase (murD, Escherichia coli K-12, UniProt P14900)
MAP3K4: Mitogen-activated protein kinase kinase kinase 4 (MAP3K4, Homo sapiens, UniProt Q9Y6R4)
HDAC8: Histone deacetylase 8 (HDAC8, Homo sapiens, UniProt Q9BY41)

Structure (SMILES)	target	observed	action	technique	concentration	endpoint	result
Cn1nnc2ccc(NC(=O)c3cccc(C(=O)O)c3)cc21	BRD4 BD1	thermal stability		DSF	100 µM	ΔTm	2.8 °C
N#Cc1ccc(COc2ccccc2C=NNS(=O)(=O)Cc2ccccc2F)cc1	murD	enzyme activity	inhibitor	absorbance	100 µM	remaining activity	39%
Cc1cc2c(cc1N1C(=O)c3cccc4c(Cl)ccc(c34)C1=O)n(C)c(=O)n2C	Histone acetyltransferase KAT2B (KAT2B, Homo sapiens, UniProt Q92831)	thermal stability		DSF	10 µM	ΔTm	0.5 °C
C[S+]([O-])c1ccc(-c2nc(-c3ccncc3)c(-c3ccc(F)cc3)[nH]2)cc1 (centres unmarked)	Tyrosine-protein kinase BAZ1B (BAZ1B, Homo sapiens, UniProt Q9UIG0)	thermal stability		DSF	10 µM	ΔTm	0.29 °C
CCCOc1ccc(OC)c(F)c1C(=O)c1ccc(C(=O)N[C@@H]2CNC[C@H]2NC(=O)c2ccc3[nH]ncc3c2)cc1	cGMP-dependent protein kinase 1 (PRKG1, Homo sapiens, UniProt Q13976)	enzyme activity	inhibitor		50 nM	remaining activity	22%
NS(=O)(=O)c1ccc(Nc2nc(-c3ccc(F)cc3)c3ccccc3n2)cc1	BRD4 BD1	binding		competition with immobilised ligand	1 µM	remaining binding	5%
Cc1cnc(Nc2ccc(OCCN3CCCC3)cc2)nc1Nc1cccc(S(=O)(=O)NC(C)(C)C)c1	Bromodomain-containing protein 4, BD2 (BRD4, Homo sapiens, UniProt O60885)	thermal stability		DSF	10 µM	ΔTm	3.11 °C
N#Cc1ccc(COc2ccccc2C=NNS(=O)(=O)c2cccc([N+](=O)[O-])c2)cc1	murD	enzyme activity	inhibitor	absorbance	100 µM	remaining activity	74%
Oc1ccc(-c2nc(-c3ccncc3)c(-c3ccc(F)cc3)[nH]2)cc1	BRD4 BD1	thermal stability		DSF	10 µM	ΔTm	0.55 °C
Cc1ccc(C(=O)Nc2ccc(CN3CCN(C)CC3)c(C(F)(F)F)c2)cc1C#Cc1cnc2cccnn12	MAP3K4	enzyme activity	inhibitor		23.5 nM	remaining activity	95%
O=[N+]([O-])c1cccc(COc2ccccc2C=NNS(=O)(=O)c2ccc3ccccc3c2)c1	murD	enzyme activity	inhibitor	absorbance	50 µM	remaining activity	70%
Nc1ncnc2c1ncn2[C@@H]1O[C@H](CO)[C@@H](O)[C@H]1O	HDAC8	enzyme activity	inhibitor		10 µM	inhibition	-15.9%
Nc1ncnc2occ(-c3ccc(NC(=O)Nc4cc(C(F)(F)F)ccc4F)cc3)c12	MAP3K4	cell-free assay	inhibitor		20 µM	remaining signal	1.6%
O=[N+]([O-])c1ccccc1S(=O)(=O)Oc1ccccc1C=NNS(=O)(=O)c1ccc2ccccc2c1	murD	enzyme activity	inhibitor	absorbance	50 µM	remaining activity	71%
CC(C)[C@@H]1NC(=O)[C@@H]2CCCN2C(=O)[C@H](Cc2ccccc2)NC(=O)CSC[C@@H](C(=O)N[C@@H](Cc2ccc(O)cc2)C(N)=O)NC(=O)[C@H](Cc2c[nH]c3ccccc23)NC(=O)[C@H](CCCCN)NC(=O)[C@H](Cc2ccccc2)N(C)C(=O)[C@H](Cc2ccccc2)NC1=O	BRD4 BD1	thermal stability		DSF	50 µM	ΔTm	-0.52 °C
O=C(Nc1ccc(C=NNS(=O)(=O)c2ccc3ccccc3c2)cc1)c1cc([N+](=O)[O-])cc([N+](=O)[O-])c1	murD	enzyme activity	inhibitor	absorbance	100 µM	remaining activity	78%
CC[C@H](CC[C@@H](C)[C@H]1CC[C@H]2[C@@H]3CC=C4C[C@@H](O[C@@H]5O[C@H](CO)[C@@H](O)[C@H](O)[C@H]5O)CC[C@]4(C)[C@H]3CC[C@]12C)C(C)C	HDAC8	enzyme activity	inhibitor		10 µM	inhibition	-8.57%
